Published values of several laboratories.
Lines come from different studies, so protocols differ.
PRPF4B: Serine/threonine-protein kinase PRP4 homolog (PRPF4B, Homo sapiens, UniProt Q13523)

| Compound | target | test | setting | quantity | result |
| --- | --- | --- | --- | --- | --- |
| Cc1nn(C)cc1-c1nc2c(N3CCN(Cc4ccc(Cl)cc4)CC3)c(Cl)cnc2[nH]1 | Epidermal growth factor receptor (EGFR, Homo sapiens, UniProt P00533, G719C) | binding, competition with immobilised ligand | 1 µM | remaining binding | 86% |
| Brc1cc2c(N3CCNCC3)nccn2c1 | Beta-secretase 1 (BACE1, Homo sapiens, UniProt P56817) | thermal stability, DSF | 2.1 mM, pH 5.4 | ΔTm | -0.27 °C |
| CCN1CCN(Cc2ccc(C(=O)Nc3ccc(C)c(Oc4ccc5c(c4)CC(=O)N5)c3)cc2C(F)(F)F)CC1 | PRPF4B | binding, competition with immobilised ligand | 1 µM | remaining binding | 100% |
| O=C(Nc1cccnn1)N1CCN([C@@H]2CCOc3cc(C(F)(F)F)ccc32)CC1 | Neuropeptide Y receptor type 1 (NPY1R, Homo sapiens, UniProt P25929) | cell-free assay | 20 µM | inhibition | -5% |
| Cn1cc(-c2cc(F)cc(N3CCn4c(cc5c4CCCC5)C3=O)c2CO)cc(Nc2ccc(N3CCN(C4COC4)CC3)cn2)c1=O | Muscle, skeletal receptor tyrosine-protein kinase (MUSK, Homo sapiens, UniProt O15146) | enzyme activity, inhibitor | 0.1 µM | inhibition | 17% |
| Nc1ncc(-c2nc(N3CCOCC3)nc(N3CCOCC3)n2)c(C(F)F)n1 | Microtubule-associated serine/threonine-protein kinase 1 (MAST1, Homo sapiens, UniProt Q9Y2H9) | binding, competition with immobilised ligand | 10 µM | remaining binding | 90% |
| Nc1ccc(-c2nsc(=O)o2)cc1 | Proteasome Macropain subunit MB1 (PSMB5, Homo sapiens, UniProt P28074) | enzyme activity, inhibitor |  | kinact/KI | 8.6 M⁻¹ s⁻¹ |
| Cn1cc(-c2cccc(N3CCc4c(sc5c4CC(C)(C)C5)C3=O)c2CO)cc(Nc2ccncn2)c1=O | PAS domain-containing serine/threonine-protein kinase (PASK, Homo sapiens, UniProt Q96RG2) | enzyme activity, inhibitor | 1 µM | inhibition | 21% |
| CC[C@H](C)[C@H](NC(=O)[C@H](CO)NC(=O)[C@@H](N)CCCCN)C(=O)N[C@H](C(=O)N[C@@H](CC(N)=O)C(=O)N[C@@H](Cc1ccccc1)C(=O)N[C@@H](CCC(=O)O)C(=O)N[C@@H](CCCCN)C(=O)N[C@@H](CC(C)C)C(=O)O)[C@@H](C)CC | Endoplasmic reticulum aminopeptidase 2 (ERAP2, Homo sapiens, UniProt Q6P179) | enzyme activity, substrate, mass spectrometry |  | Km | 12.3 µM |
| CCN(CC)CCCC[C@H](NC(=O)[C@H](CC(C)C)NC(=O)[C@H](C)NC(=O)[C@H](Cc1ccccc1)NC(=O)c1ccc(C(C)(C)C)cc1)C(=O)N[C@@H](CO)C(=O)OC | Nucleosome-remodeling factor subunit BPTF (BPTF, Homo sapiens, UniProt Q12830) | thermal stability, DSF | 25 µM | ΔTm | 0 °C |
| COc1ncccc1-c1cnn2ccc(N3CCN(C(=O)OC(C)C)CC3)nc12 | PRPF4B | binding, competition with immobilised ligand | 1 µM | remaining binding | 28% |
| C#Cc1n[nH]c2c(-c3cn(C(C)c4ccccn4)c(=O)[nH]c3=O)cc(F)cc12 (stereo not drawn) | Epidermal growth factor receptor (EGFR, Homo sapiens, UniProt P00533, L858R/T790M) | enzyme activity, inhibitor | 1 µM | inhibition | -1.7% |
